Reference: paper PMC10621021 (ACS Omega, 2023)
Values joined by “and” are separate entries in the source; they are usually repeats but may differ in a detail not shown here. Identical values can stand only once.

Assays:
[1] = system: amastigote stages of Leishmania major; details: cited from earlier work
[2] = system: intracellular amastigotes of L. amazonensis RFP; assay type: cell-based, Leishmania amazonensis; details: for antileishmanial activity on amastigotes (in words): L. amazonensis intracellular amastigotes, up to 100 μM
Summary of the method: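 BALB/c peritoneal macrophages (3% thioglycolate-elicited), adherent, infected 10:1 with stationary-phase RFP-transfected L. amazonensis IFLA/BR/67/PH8 promastigotes. After 4 h, wash, then compound 12.5–100 μM for 72 h at 33 °C, 5% CO2. Lysis in deionized water, fluorescence Ex 540/Em 600 nm. IC50 from mean of three independent experiments.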

MDA-MB-231 = experiment: MTT cell viability, MDA-MB-231; assay type: cell-based, human; details: 25 μM
HEPG2 = experiment: MTT cell viability, HEPG2; assay type: cell-based, human; details: 25 μM
[3] = system: L. amazonensis promastigotes; experiment: Antileishmanial activity against promastigotes of L. amazonensis; assay type: cell-based, Leishmania amazonensis; details: for antileishmanial activity on promastigotes (in words): L. amazonensis promastigotes, up to 100 μM; for IC50: Leishmania amazonensis, 72 h, read-out: Promastigotes IC50, L. amazonensis promastigotes, MTT, 72 h, 6.25–100 μM
Summary of the method: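 Log-phase promastigotes at 2 × 10^6 cells/mL exposed to compound 6.25–100 μM for 72 h at 25 °C. MTT (5 mg/mL solution) added for 4 h, absorbance read at 570 nm. Viability is expressed relative to untreated parasites. IC50 from three independent experiments; miltefosine was the reference.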

Compound | antileishmanial activity on amastigotes (in words) [2] | cytotoxicity on MDA-MB-231 (in words) (MDA-MB-231) | cytotoxicity on HEP-G2 (in words) (HEPG2) | antileishmanial activity on promastigotes (in words) [3] | other results
Cc1ccc(-c2c(-c3ccccc3)nc3ccccn23)cc1 [Compound 2, 2-phenyl-3-(p-tolyl)imidazo[1,2-a]pyridine] |  |  |  |  | IC50 [1]: 4 µM
CC(C)(C)CC(C)(C)Nc1c(-c2cccs2)nc2ncccn12 [Compound 26, 2-(thiophen-2-yl)-N-(2,4,4-trimethylpentan-2-yl)imidazo[1,2-a]pyrimidin-3-amine] | showed an effect on L. amazonensis amastigotes only |  |  |  | 
CC(C)(C)CC(C)(C)Nc1c(-c2ccccc2)nc2ncccn12 [Compound 18, 2-phenyl-N-(2,4,4-trimethylpentan-2-yl)imidazo[1,2-a]pyrimidin-3-amine] |  | no any significant cytotoxicity | no any significant cytotoxicity |  | 
CC(C)(C)CC(C)(C)Nc1c(-c2cccc([N+](=O)[O-])c2)nc2ncccn12 [Compound 23, 2-(3-nitrophenyl)-N-(2,4,4-trimethylpentan-2-yl)imidazo[1,2-a]pyrimidin-3-amine] | did not show any biological activity |  |  | did not show any biological activity | 
COc1ccc(-c2nc3ncccn3c2NC(C)(C)CC(C)(C)C)cc1O [Compound 22, 2-methoxy-5-(3-((2,4,4-trimethylpentan-2-yl)amino)imidazo[1,2-a]pyrimidin-2-yl)phenol] | not tolerated for the antileishmanial activity | no any significant cytotoxicity | no any significant cytotoxicity | not tolerated for the antileishmanial activity | 
CCCCc1nc2ncccn2c1NC(C)(C)CC(C)(C)C [Compound 27, 2-butyl-N-(2,4,4-trimethylpentan-2-yl)imidazo[1,2-a]pyrimidin-3-amine] | moderate activity |  |  | moderate activity | 
CC(C)(C)CC(C)(C)Nc1c(-c2ccc3c(c2)OCO3)nc2ncccn12 [Compound 14, 2-(benzo[d][1,3]dioxol-5-yl)-N-(2,4,4-trimethylpentan-2-yl)imidazo[1,2-a]pyrimidin-3-amine] |  |  |  |  | IC50 [3]: 46.1 µM
CCCCCCCCc1nc2ncccn2c1NC(C)(C)CC(C)(C)C [Compound 28, 2-octyl-N-(2,4,4-trimethylpentan-2-yl)imidazo[1,2-a]pyrimidin-3-amine] | moderate activity |  |  | moderate activity | 
CC(C)(C)CC(C)(C)Nc1c(-c2cccnc2)nc2ncccn12 [Compound 25, 2-(pyridin-3-yl)-N-(2,4,4-trimethylpentan-2-yl)imidazo[1,2-a]pyrimidin-3-amine] | evaded the activity | no any significant cytotoxicity | no any significant cytotoxicity | evaded the activity | 
CC(C)(C)CC(C)(C)Nc1c(-c2cccc(C#N)c2)nc2ncccn12 [Compound 24, 3-(3-((2,4,4-trimethylpentan-2-yl)amino)imidazo[1,2-a]pyrimidin-2-yl)benzonitrile] |  | no any significant cytotoxicity | no any significant cytotoxicity |  | Selectivity Index ([2]; SI: CC50 in peritoneal macrophages/IC50 in intracellular amastigotes): 10 and > 10; IC50 [3]: < 10 µM
